ChEMBL document CHEMBL1777697, “Imidazolone-amide bridges and their effects on tubulin polymerization in cis-locked vinylogous combretastatin-A4 analogues: synthesis and biological evaluation” (Bioorg Med Chem, 2011)
pIC50: −log10 of the molar value. The source made the active and inactive calls. No cut-off for these calls is given here.

How the values were obtained:
LoVo [1] = assay: Cytotoxicity against human LoVo cells after 72 hrs by MTT assay; format: functional, cell-based
In short: (§1)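 Log-phase cells seeded at 40000–50000 cells/mL, attached overnight, then exposed to 10^-4–10^-9 M compound for 72 h at 37 °C, 5% CO₂. Viable cells measured by MTT, absorbance 570 nm. Triplicates in at least three independent assays; IC50 by nonlinear regression.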

LoVo [2] = assay: Cell cycle arrest in human LoVo cells assessed as accumulation at G2/M phase at 25 uM after 24 hrs using propidium iodide staining by flow cytometry relative to control; format: functional
In short: (§2)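 LOVO cells (10⁶) treated 24 h with compound; pelleted, fixed in citrate buffer, RNase A 20 min, then propidium iodide 20 min. DNA content read by flow cytometry to give percentage of cells per cycle phase, untreated cells as control.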

Bos taurus = organism: Bos taurus; assay: Inhibition of bovine brain tubulin polymerization at 10 uM after 60 mins by turbidimetry analysis
CCRF-CEM = assay: Cytotoxicity against human CEM cells after 72 hrs by MTT assay; format: functional, cell-based; in short: as §1
MDA-MB-435 = assay: Cytotoxicity against human MDA-MB-435 cells after 72 hrs by MTT assay; format: functional, cell-based; details: MDA-MB-435, 72 h; in short: as §1
LoVo [3] = assay: Cell cycle arrest in human LoVo cells assessed as accumulation at G2/M phase at 5 uM after 24 hrs using propidium iodide staining by flow cytometry (reference value: 13%); format: functional; in short: as §2

Row | inhibition (Bos taurus) | SMILES | pIC50 (LoVo [1]) | Activity (LoVo [2]) | pIC50 (CCRF-CEM) | pIC50 (MDA-MB-435) | Activity (LoVo [3])
1 | Active | COc1ccc(NC(=O)c2[nH]c(=O)[nH]c2-c2cc(OC)c(OC)c(OC)c2)cc1N | 5.47 | 74% | 6.48 | 6.21 | 28%
2 | – | COc1cc(-c2[nH]c(=O)[nH]c2C(=O)Nc2cccc(Cl)c2)cc(OC)c1OC | 5.44 | – | 5.32 | 5.32 | –
3 | – | COc1cc(-c2[nH]c(=O)[nH]c2C(=O)Nc2cccc([N+](=O)[O-])c2)cc(OC)c1OC | 4.46 | – | < 3.70 | 4.35 | –
4 | – | COc1cc(-c2[nH]c(=O)[nH]c2C(=O)Nc2ccccc2)cc(OC)c1OC | 4.11 | – | 4.34 | 4.39 | –
5 | inactive | COc1ccc(NC(=O)c2[nH]c(=O)[nH]c2-c2cc(OC)c(OC)c(OC)c2)cc1[N+](=O)[O-] | 4.36 | – | < 3.70 | < 3.62 | –
6 | – | COc1ccc(NC(=O)c2[nH]c(=O)[nH]c2-c2cc(OC)c(OC)c(OC)c2)cc1 | 4.45 | – | 5.64 | 4.76 | –
7 | – | COc1cc(-c2[nH]c(=O)[nH]c2C(=O)Nc2ccc(Cl)cc2)cc(OC)c1OC | 3.96 | – | < 3.70 | 3.82 | –
8 | – | COc1ccc(NC(=O)c2[nH]c(=O)[nH]c2-c2cc(OC)c(OC)c(OC)c2)cc1OC | 4.92 | – | 5.38 | 5.31 | –
9 | – | COc1cc(-c2[nH]c(=O)[nH]c2C(=O)Nc2ccc(Cl)c(Cl)c2)cc(OC)c1OC | 5.31 | – | 4.92 | 4.72 | –
10 | – | COc1cc(-c2[nH]c(=O)[nH]c2C(=O)Nc2ccc(C(C)(C)C)cc2)cc(OC)c1OC | 4.47 | – | 4.41 | 4.49 | –
11 | – | COc1cc(-c2[nH]c(=O)[nH]c2C(=O)Nc2cc(C)cc(C)c2)cc(OC)c1OC | 4.63 | – | 4.71 | 4.47 | –
12 | Active | COc1cc(-c2[nH]c(=O)[nH]c2C(=O)Nc2cccc(C)c2)cc(OC)c1OC | 6.21 | – | 6.74 | 6.12 | –
13 | Active | COc1cc(-c2[nH]c(=O)[nH]c2C(=O)Nc2ccc(C)cc2)cc(OC)c1OC | 5.33 | – | 6.62 | 6.20 | –
14 | – | COc1cc2c(c(OC)c1OC)-c1ccc(OC)c(=O)cc1[C@@H](NC(C)=O)CC2 [COLCHICINE] | 7.00 | – | 7.76 | 8.14 | –
15 | – | COc1cc(-c2[nH]c(=O)[nH]c2C(=O)Nc2ccc(C)c(Cl)c2)cc(OC)c1OC | 5.26 | – | 5.68 | 5.08 | –
16 | – | COc1cc(-c2[nH]c(=O)[nH]c2C(=O)Nc2cccc3ccccc23)cc(OC)c1OC | 5.46 | – | 4.93 | 5.03 | –
